Results on twelve molecules are retold here after ChEMBL document CHEMBL1159085, “Proteasome inhibition in human breast cancer cells with high catechol-O-methyltransferase activity by green tea polyphenol EGCG analogs” (Bioorg Med Chem, 2010).

For assay [1], the system named is MDA-MB-231. Nature of the assay: Inhibition of chymotrypsin like activity of 20S proteasome in human MDA-MB-231 cells assessed as cleavage of Suc-LLVY-AMC substrate after 2 hrs by fluorogenic assay. Format: cell-based. In outline:
(§1)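 Crude MDA-MB-231 cell extract (5.7 μg) was used as the source of 26S proteasome. It was incubated with compound at a range of concentrations, or with solvent, plus 20 μM Suc-LLVY-AMC in 20 mM Tris-HCl, pH 7.5, for 2 h at 37°C. Chymotrypsin-like activity was read by fluorescence at 355 nm excitation and 460 nm emission.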

Assay [2] in a line: (§2) Inhibition of chymotrypsin like activity of rabbit 20S proteasome assessed as cleavage of Suc-LLVY-AMC substrate after 2 hrs by fluorogenic assay. Set-up: species or system Oryctolagus cuniculus. The gist of the method:
(§3)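 Purified rabbit 20S proteasome (35 ng) was incubated with 20 μM Suc-LLVY-AMC in 20 mM Tris-HCl, pH 7.5, with compound at various concentrations or solvent, for 2 h at 37°C. Fluorogenic substrate hydrolysis was then measured at 355 nm excitation and 460 nm emission.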

The test system of assay [3] is MDA-MB-231. As to the kind of experiment: Inhibition of chymotrypsin like activity of 20S proteasome in human MDA-MB-231 cells lysates with high catechol-O-methyltransferase activity assessed as cleavage of Suc-LLVY-AMC substrate at 1 to 10 uM after 2 hrs by fluorogenic assay. Format: cell-free. The gist of the method: as §1
In assay [4] the test system is MDA-MB-231. As to the kind of experiment: Inhibition of chymotrypsin like activity of 20S proteasome in COMT inhibitor 3,5-dinitrocatechol pretreated human MDA-MB-231 cells lysates with high catechol-O-methyltransferase activity assessed as cleavage of Suc-LLVY-AMC substrate at 10 uM after 2 hrs by fluorogenic assay. In kind it is cell-free. In outline:
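MDA-MB-231 cell extract (5.7 μg) was pre-treated with 10 μM 3,5-dinitrocatechol for 20 min. Compound and 20 μM Suc-LLVY-AMC were then added in 20 mM Tris-HCl, pH 7.5, and incubated for 2 h at 37°C. AMC release was read by fluorescence at 355 nm excitation and 460 nm emission.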

A short description of assay [5]: Inhibition of chymotrypsin like activity of proteasome. Format: subcellular.
For assay [6], the species on record is Oryctolagus cuniculus. Described as §2. In outline: as §3
Assay [7] deals with MDA-MB-231. As to the kind of experiment: Inhibition of chymotrypsin like activity of 20S proteasome in human MDA-MB-231 cells lysates with high catechol-O-methyltransferase activity assessed as cleavage of Suc-LLVY-AMC substrate at 10 uM after 2 hrs by fluorogenic assay. The gist of the method:
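MDA-MB-231 cell extract (5.7 μg protein) incubated with test agent or solvent and 20 μM Suc-LLVY-AMC in 20 mM Tris–HCl pH 7.5 for 2 h at 37°C. Chymotrypsin-like activity read as AMC fluorescence (ex 355 nm, em 460 nm).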

The species named for assay [8] is Oryctolagus cuniculus. Nature of the assay: Inhibition of chymotrypsin like activity of rabbit 20S proteasome assessed as cleavage of Suc-LLVY-AMC substrate at 50 uM after 2 hrs by fluorogenic assay. In outline:
as §3

Assay [9] relates to MDA-MB-231. As to the kind of experiment: Antiproliferative activity against human MDA-MB-231 cells with high catechol-O-methyltransferase activity at 25 uM after 24 hrs by MTT assay. In kind it is functional. Particulars: for inhibition at 25 µM: MDA-MB-231, 24 h. In outline:
(§4)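 MDA-MB-231 cells were grown in RPMI 1640 with 10% FBS, 100 units/ml penicillin and 100 μg/ml streptomycin at 37°C and 5% CO2. Triplicate wells were exposed to 25 or 50 μM compound for 24 h. MTT (1 mg/ml) was then added for 3 h at 37°C, and the formazan was dissolved in DMSO after the medium was removed.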

Assay [10] has as its system MDA-MB-231. As to the kind of experiment: Antiproliferative activity against human MDA-MB-231 cells with high catechol-O-methyltransferase activity at 50 uM after 24 hrs by MTT assay. In kind it is functional. The gist of the method: as §4
Assay [11] concerns MDA-MB-231. As to the kind of experiment: Inhibition of 20S proteasome in human MDA-MB-231 cells assessed as accumulation of proteasome substrate at 50 uM after 22 hrs by Western blot. Format: cell-based. In outline:
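Intact MDA-MB-231 cells were cultured in RPMI 1640 with 10% FBS and penicillin/streptomycin at 37°C and 5% CO2. They were treated with 50 μM compound for 22 h. Accumulation of ubiquitinated proteins, used as a measure of proteasome substrates, was then detected by Western blotting of cell lysates.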

In assay [12] the test system is MDA-MB-231. As to the kind of experiment: Antiproliferative activity against human MDA-MB-231 cells at 25 to 50 uM after 24 hrs by MTT assay. In kind it is functional. The gist of the method: as §4

Each structure is given as a SMILES string. The source made the active and inactive calls. No cut-off for these calls is given here.

As for `CC(=O)Oc1cc(OC(C)=O)cc(C(=O)O[C@H]2Cc3ccccc3C[C@H]2OC(C)=O)c1`, in the assay with MDA-MB-231 [1], the inhibition entry was “inactive”.
Take `O=C(O[C@H]1Cc2ccccc2C[C@H]1OC(=O)c1cc(O)cc(O)c1)c1cc(O)cc(O)c1`: the IC50 in [2] was found to be 29 µM. The inhibition with MDA-MB-231 [3] worked out at 18%. Further, the inhibition result in the assay with MDA-MB-231 [4] is “Active”.
As to `O=C(O[C@H]1Cc2ccccc2C[C@H]1OC(=O)c1cc(O)c(O)c(O)c1)c1cc(O)c(O)c(O)c1`, the IC50 in assay [5] worked out at 340 nM; in [2] it was 19 µM. For the same molecule, the inhibition with MDA-MB-231 [3] is 10%. For the same molecule, the inhibition result in the assay with MDA-MB-231 [4] was “Active”.
For the molecule `O=C(O[C@@H]1Cc2c(O)cc(O)cc2O[C@@H]1c1cc(O)c(O)c(O)c1)c1cc(O)c(O)c(O)c1` (stereo in doubt; 3) [EPIGALOCATECHIN GALLATE], the IC50 in assay [5] turned out to be 170 nM.
Consider `O=C(O[C@@H]1Cc2c(O)cc(O)cc2O[C@@H]1c1cc(O)c(O)c(O)c1)c1cc(O)c(O)c(O)c1` (stereo in doubt; 1), for which the inhibition result in the assay filed under Oryctolagus cuniculus [6] and with MDA-MB-231 [4] was “Active” each time. The inhibition in the assay on MDA-MB-231 [7] turned out to be 22%.
Consider `CC(=O)Oc1cc(C(=O)O[C@H]2Cc3ccccc3C[C@H]2OC(C)=O)cc(OC(C)=O)c1OC(C)=O`, for which the inhibition result with MDA-MB-231 [1] was “inactive”.
Take `O=C(O[C@H]1Cc2ccccc2C[C@H]1O)c1cc(O)cc(O)c1`: the inhibition entry in the assay filed under Oryctolagus cuniculus [8] was “inactive”.
With `CC(=O)Oc1cc(OC(C)=O)cc(C(=O)O[C@H]2Cc3ccccc3C[C@H]2OC(=O)c2cc(OC(C)=O)cc(OC(C)=O)c2)c1`, in the assay with MDA-MB-231 [1], the inhibition entry is “inactive”. Also, the “growth inhibition (GI)” value in the assay with MDA-MB-231 [9] and in the assay on MDA-MB-231 [10] was “Active” each time. Further, the inhibition at 25 µM in the assay on MDA-MB-231 [9] is 69%. Further, the inhibition at 50 µM in the assay on MDA-MB-231 [10] (MDA-MB-231, 24 h, read-out: INH) came to 69%. In addition, in the assay with MDA-MB-231 [11], the inhibition result was “Active”.
As for `O=C(O[C@H]1Cc2ccccc2C[C@H]1O)c1cc(O)c(O)c(O)c1`, in the assay filed under Oryctolagus cuniculus [8], the inhibition entry is “inactive”.
For the molecule `O=C(O[C@@H]1Cc2c(O)cc(O)cc2O[C@@H]1c1cc(O)c(O)c(O)c1)c1cc(O)c(O)c(O)c1` (stereo in doubt; 1) [EPIGALOCATECHIN GALLATE], half-maximal inhibition in assay [5] (IC50) required 86 nM.
Regarding `CC(=O)Oc1cc(OC(C)=O)c2c(c1)O[C@H](c1cc(OC(C)=O)c(OC(C)=O)c(OC(C)=O)c1)[C@H](OC(=O)c1cc(OC(C)=O)c(OC(C)=O)c(OC(C)=O)c1)C2`, the inhibition entry in the assay with MDA-MB-231 [1] is “inactive”. In the assay on MDA-MB-231 [9], this molecule came in with an inhibition at 25 µM of 42%. Also, the “growth inhibition (GI)” value in the assay on MDA-MB-231 [12] was determined as 0%.
In the case of `CC(=O)Oc1cc(C(=O)O[C@H]2Cc3ccccc3C[C@H]2OC(=O)c2cc(OC(C)=O)c(OC(C)=O)c(OC(C)=O)c2)cc(OC(C)=O)c1OC(C)=O`, the inhibition result in the assay with MDA-MB-231 [1] was “inactive”. The “growth inhibition (GI)” value in the assay on MDA-MB-231 [9] and in the assay on MDA-MB-231 [10] was “Active” throughout. The molecule also returned an inhibition at 25 µM in the assay on MDA-MB-231 [9] of 48%. Further, the “growth inhibition (GI)” value with MDA-MB-231 [12] is 50%.
